In PubChem BioAssay AID504338 (NMMLSC, 2011):
Activity calls are given as the source filed them.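 Rule for the calls: active = GFP response vs DMSO above 150% with enough events counted; inconclusive = fewer than 70 events counted for a yeast strain; inactive = the rest.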

Test: yeast TOR reporter LAP4-GFP retest – cell-based, third cherry pick, flow cytometry, confirmation (AID 504338);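 note: ratio to plate DMSO wells so 100% equals DMSO level rather than 0%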
Conditions: S. cerevisiae LAP4-GFP strain, 3 h, at 10 µM, stronger effect = higher value
How it was run: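 Assay system – yeast LAP4-GFP strain · Buffer or medium – synthetic complete medium · Times – compound exposure for 3 h at 30 °C · Technique – flow cytometric GFP fluorescence · Evaluation – median GFP fluorescence as percent of plate DMSO-well average · Benchmarks – rapamycin 400 ng/mL as positive control, DMSO wells as reference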

Compound | GFP response vs DMSO
CCCCC(=O)NCCc1cc2c(OC)ccc(OC)c2[nH]c1=O | 108% (inactive)
Cc1cc(C)c(NC(=O)CC(=O)c2ccccc2)c(Cl)c1 | 100% (inactive)
O=c1cc(C(F)(F)F)[nH]c2c(OC(F)(F)F)cccc12 | 98.6% (inactive)
O=C(Nc1ccccc1)O/N=C1\CCCCC1c1ccc([N+](=O)[O-])cc1[N+](=O)[O-] (centres undefined) | 106% (inactive)
CC(=O)CC(=O)Nc1ccc(C(N)=O)cc1 | 101% (inactive)
COc1ccccc1Nc1nc(NCCO)nc(N)c1[N+](=O)[O-] | 104% (inactive)
CS(=O)(=O)Oc1ccc(Br)c2cccnc12 | 104% (inactive)
Nc1cc(C(=O)O)c(N)c2c1C(=O)c1ccccc1C2=O | 106% (inactive)
OCc1ccc(O)c2ncccc12 | 101% (inactive)
Cc1ccc2c(C)ccc(O)c2n1 | 101% (inactive)
Cc1ccc(C(=O)Nc2nc(-c3ccccn3)cs2)o1 | 103% (inactive)
CCCC(=O)Nn1cnc2c(c1=O)C1(CCCCC1)Cc1ccccc1-2 | 103% (inactive)
Cc1ccc(Nc2cc(=O)[nH]c(=O)[nH]2)cc1Cl | 103% (inactive)
Cc1cn2c(N)c(C=C3C=C(Cl)C(=O)C(Cl)=C3)c(=O)nc2s1 | 108% (inactive)
C=CCNc1ncnc2ccc(Br)cc12 | 106% (inactive)
CC1=NNC(=O)/C1=C\c1cn(-c2ccccc2)nc1-c1ccc(F)cc1 | 179% (active)
Oc1ccc(F)c2cccnc12 | 106% (inactive)
O=C(O)c1ccc2cccnc2c1O | 106% (inactive)
CSc1nc(S(C)(=O)=O)nc2[nH]c(=O)[nH]c12 | 104% (inactive)
